Source: ChEMBL document CHEMBL3585255, “The Cephalostatins. 24. Isolation, Structure, and Cancer Cell Growth Inhibition of Cephalostatin 20” (2015)

Experiments:
Assay type in all cases: functional
[1] = Cytotoxicity against human BxPC3 cells after 48 hrs by sulforhodamine B assay; details: BXPC-3, 48 h
Procedure, shortened: (§1)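 Cells in RPMI1640 with 5% fetal bovine serum were plated in 96-well plates and incubated 24 h before serial dilutions of compound were added. After 48 h exposure, cells were fixed with trichloroacetic acid and stained with sulforhodamine B, and optical density was read on a plate reader. GI50, the concentration giving 50% reduction in net protein increase, was calculated from the OD data.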

MCF7 = assay: Cytotoxicity against human MCF7 cells after 48 hrs by sulforhodamine B assay; details: MCF7, 48 h; procedure, shortened: as §1
SF-268 = assay: Cytotoxicity against human SF268 cells after 48 hrs by sulforhodamine B assay; details: SF-268, 48 h; procedure, shortened: as §1
NCI-H460 = assay: Cytotoxicity against human NCI-H460 cells after 48 hrs by sulforhodamine B assay; details: NCI-H460, 48 h; procedure, shortened: as §1
[2] = Cytotoxicity against human KM20L2 cells after 48 hrs by sulforhodamine B assay; details: KM-20L2, 48 h; procedure, shortened: as §1
DU-145 = assay: Cytotoxicity against human DU145 cells after 48 hrs by sulforhodamine B assay; details: DU-145, 48 h; procedure, shortened: as §1

| Structure (SMILES) | GI50 [1] | GI50 (MCF7) | GI50 (SF-268) | GI50 (NCI-H460) | GI50 [2] | GI50 (DU-145) |
| --- | --- | --- | --- | --- | --- | --- |
| C[C@@H]1C[C@]2(O[C@H]3C=C4[C@@H]5CC[C@H]6Cc7nc8c(nc7C[C@]6(C)[C@H]5C[C@@H](O)[C@]4(CO)[C@H]3[C@@H]2C)C[C@@H]2CC[C@H]3C4=C[C@@H]5O[C@]6(O[C@](C)(CO)C[C@H]6O)[C@@H](C)[C@]5(O)[C@@]4(C)[C@H](O)C[C@@H]3[C@@]2(C)C8)OC1(C)C [CEPHALOSTATIN 8] | 26 nM | 26 nM | 150 nM | 15 nM | 47 nM | > 1100 nM |
| C[C@@H]1[C@]2(O[C@H]3C=C4[C@@H]5CC[C@H]6Cc7nc8c(nc7C[C@]6(C)[C@H]5C[C@@H](O)[C@]4(C)[C@]31O)C[C@@H]1CC[C@H]3C4=CC[C@@H]5[C@H](C)[C@@]6(OC[C@]45C(=O)C[C@]3(O)[C@@]1(C)C8)OC(C)(C)C[C@H]6O)O[C@](C)(CO)C[C@H]2O [CEPHALOSTATIN 2] | 0.022 nM | 0.022 nM | 0.12 nM | 0.0056 nM | 0.006 nM | 0.11 nM |
| C[C@H]1[C@@H](O)C2(Oc3cc4c(c5c3[C@H](C[C@H]5O)[C@@H]2C)CC[C@H]2Cc3nc5c(nc3C[C@]42C)C[C@@H]2CC[C@H]3C4=C[C@@H]6O[C@@]7(C[C@]6(O)[C@@]4(C)[C@H](O)C[C@@H]3[C@@]2(C)C5)O[C@](C)(CO)C[C@H]7O)OC1(C)C (some centres not stated) [CEPHALOSTATIN 5] | 330 nM | 340 nM | 440 nM | 150 nM | 100 nM | 120 nM |
| C[C@@H]1[C@H]2CC=C3[C@@H]4CC[C@H]5Cc6nc7c(nc6C[C@]5(C)[C@H]4CC(=O)[C@@]32COC1(O)[C@H](O)CC(C)(C)O)C[C@@H]1CC[C@H]2C3=C[C@@H]4O[C@]5(O[C@](C)(CO)C[C@H]5O)[C@@H](C)[C@]4(O)[C@@]3(C)[C@H](O)C[C@@H]2[C@@]1(C)C7 (some centres not stated) [CEPHALOSTATIN 9] | 14 nM | 110 nM | 150 nM | 39 nM | 58 nM | > 1100 nM |
| C[C@@H]1[C@]2(O[C@H]3C=C4[C@@H]5CC[C@H]6Cc7nc8c(nc7C[C@]6(C)[C@H]5C[C@@H](O)[C@]4(C)[C@]31O)C[C@@H]1CC[C@H]3[C@@]45O[C@@H]4C[C@@H]4[C@H](C)[C@@]6(OC[C@@]45C(=O)C[C@]3(O)[C@@]1(C)C8)OC(C)(C)C[C@H]6O)O[C@](C)(CO)C[C@H]2O [CEPHALOSTATIN 4] | 36 nM | 43 nM | 21 nM | 44 nM | 39 nM | 31 nM |
| C[C@@H]1[C@H]2C[C@@H]3O[C@@]34[C@]3(O)CC[C@H]5Cc6nc7c(nc6C[C@]5(C)C3=CC(=O)[C@]24CO[C@]12OC(C)(C)C[C@H]2O)C[C@@H]1CC[C@H]2C3=C[C@@H]4O[C@]5(O[C@](C)(CO)C[C@H]5O)[C@@H](C)[C@]4(O)[C@@]3(C)[C@H](O)C[C@@H]2[C@@]1(C)C7 [CEPHALOSTATIN 14] | 35 nM | 28 nM | 80 nM | 32 nM | 35 nM | 130 nM |
| CO[C@H]1c2nc3c(nc2C[C@@H]2CC[C@H]4C5=C[C@@H]6O[C@]7(O[C@](C)(CO)C[C@H]7O)[C@@H](C)[C@]6(O)[C@@]5(C)[C@H](O)C[C@@H]4[C@]21C)C[C@@]1(C)[C@@H](CC[C@H]2C4=CC[C@@H]5[C@H](C)[C@@]6(OC[C@]45C(=O)C[C@@]21O)OC(C)(C)C[C@H]6O)C3 [CEPHALOSTATIN 10] | 1.3 nM | 1.4 nM | 3.7 nM | 0.6 nM | 0.7 nM | 8.5 nM |
